# The list is not random: actives were taken first. Their share in the collection is about 5.4%.
# CSC inhib – cancer stem cell inhibition; cancer stem cell-like cells viability, luminescence; inhibition, % at 7.5 µM; 300,000 compounds, 1.1% hits; in the data active means inhibition above about 75%; inconclusive means no clear call, values can overlap the other calls; tested in HMLE shEcad cells
# aSyn UTR inh – 5' untranslated region of α-synuclein, MLPCN primary screen. alpha-synuclein 5'UTR reporter, inhibitor activity. inhibition, % (tested at 7.5 µM). 300,000 compounds, 0.82% hits. AID 1813; in the data active means inhibition above about 60%; inconclusive means no clear call, values can overlap the other calls;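 further: H4 neuroglioblastoma cells stably carrying SNCA 5'UTR luciferase fusion; 0% = DMSO wells and 100% = positive control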
# Mdm2 MdmX PPI – human Mdm2/MdmX binding inhibition | O15151+Q00987 | SaOS-2 split-luciferase Mdm2/MdmX complementation, luminescence | inhibition, % at 8 µM | 330,000 compounds, 3% hits | AID 485346;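 active means inhibition of at least 50% at 8 µM in the primary screen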
# T cruzi repl – blocks replication of Trypanosoma cruzi | 300,000 compounds, 1.4% hits | inhibition, % (concentration not given with the values) | T. cruzi beta-gal in NIH3T3, luminescence, 90 h;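 active means mean inhibition across valid replicates above about 55%, limit read from the data; inconclusive means mean below that limit but half or more replicates reach it; inactive means mean below it, under half of replicates reach it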;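 further: signal also drops with host cell toxicity which is not excluded here; 0% = plate median of DMSO wells and 100% = zero luminescence signal; higher percent means less beta-gal luminescence so fewer parasites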
#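 Read-out: Parasite load inhibition, % | Test system: Mouse NIH/3T3 fibroblasts infected with β-gal-expressing T. cruzi Tulahuen C4 | Amount: 5,000 cells/well | Medium: DMEM, 2% fetal bovine serum | Signal: GalScreen β-gal luminescence, detergent lysis, 60 min | Timing: 3 h attach, ≥90 h co-culture | Also added: Tulahuen C4 trypomastigotes, 5000/well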
# SKKanGAS inh – SKKanGAS growth inhibition; S. pyogenes SKKanGAS, kanamycin growth, BacTiter-Glo, 6 h; inhibition, % at 7.5 µM; 300,000 compounds, 1.3% hits; AID 1662;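 active means mean replicate score, as percent of positive control median, at least 50; inconclusive means mean below 50 but one replicate at or above 50; inactive means mean and every replicate below 50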;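 further: strain carries kanamycin resistance gene driven by streptokinase promoter and grows in 40 µg/ml kanamycin; loss of luminescence reflects streptokinase promoter inhibition or plain growth inhibition; 0% = median of DMSO wells and 100% = positive control at its reference dose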
# Numbers without * were called inactive; ? = inconclusive; / = not tested or not shown.
SMILES,CSC inhib,aSyn UTR inh,Mdm2 MdmX PPI,T cruzi repl,SKKanGAS inh
Cc1ccc(C(=O)Nc2ncc(Cc3ccc(F)cc3)s2)o1,120*,-107,-161,-15,28
Cc1cccc(CN2CCC(Oc3ccc(C(=O)N4CCCCC4)cc3)CC2)c1,5,-2,14,-7,-10
COc1ccc(C2(CNC(=O)c3cccc([N+](=O)[O-])c3)CCOCC2)cc1,-31,-2,8,15,0
CCCSc1cc(NCCOC(=O)CCC)c([N+](=O)[O-])c2nonc12,-6,27,-7,10,13
O=C(Cn1c(C(F)(F)F)nc2ccccc21)N=Nc1c(O)[nH]c2ccc(Br)cc12,28,10,42,-16,-1
Cc1ccn2cc(CCNC(=O)COc3ccccc3)nc2c1,-3,-12,-3,-12,-8
CC(C)n1cnc2c(NCc3ccccc3)cc(Cc3ccc(F)cc3)cc21,129*,/,0,/,/
CCOC(=O)c1cc2c(=O)n3ccccc3nc2n(C(C)C)c1=NC(=O)c1c(-c2ccccc2Cl)noc1C,46,18,-16,63*,25
CN(C)/C=C1\SC(=S)N(c2ccc(Br)cc2)C1=O,4,-100,10,8,54*
C=COCCNC(=S)N1CCOCCOCCN(C(=S)NCCOC=C)CCOCCOCC1,-7,12,-5,-1,-2
CCc1ccc(-c2nnn(CCC(=O)OC)n2)cc1,-2,77*,23,-14,-2
CCCCCCCCCCCCN1[C@@H](CC(C)=O)c2cc(F)ccc2S1(=O)=O,80*,-2,12,21,17
C/C(=N\NC(=O)c1ccccc1Cl)c1ccccn1,33,82*,48,55*,41
N#Cc1c(N)nc(SCc2ccncc2)c(C#N)c1-c1cccs1,1,47,49,64*,-2
CC1=CCC2C(=O)N(c3ccc(C(=O)N4CCCCCC4)cc3)C(=O)C2C1 (configuration not stated),6,-21,9,-15,2
CNC(=S)Nc1ccc(N2CCN(c3ccc(C(F)(F)F)cn3)CC2)nc1,34,-28,5,28,5
CCCCNC(=O)COC(=O)c1ccc(NS(=O)(=O)c2ccc3c(c2)OCCO3)cc1,-7,-19,-3,3,2
CCOCc1c(C(=O)N2CCN(CC(=O)Nc3ccc(F)cc3)CC2)oc2ccccc12,/,/,-1,/,/
N=C(N)SCc1nc2ccccc2c(=O)n1-c1ccccc1Cl,93*,-47,6,-3,-1
COC(=O)c1cc(C(=O)c2ccc(Cl)cc2Cl)cn1C,10,-4,25,-21,7
COc1ccc(O)c(C(=O)CC(=O)c2ccccc2C)c1,32,-100,-45,-2,60*
CC(C)(CNC(=O)c1ccccc1NS(C)(=O)=O)N1CCCCC1,/,17,10,-9,-1
CCOc1ccccc1N(C(=O)CNC(=O)c1ccco1)C(C(=O)NC(C)(C)C)c1ccncc1 (configuration not stated),7,-16,-35,0,-9
CN(C(=O)c1nc(-c2ccccc2)n(-c2ccccc2)n1)C1CCS(=O)(=O)C1 (configuration not stated),0,-14,13,0,1
Cc1nc(CSc2nc3[nH]ncc3c(=O)n2-c2ccccc2)cs1,/,20,-12,-20,2
SMILES,CSC inhib,aSyn UTR inh,Mdm2 MdmX PPI,T cruzi repl,SKKanGAS inh
O=C(Cn1ncc2c3ccccc3n(Cc3ccccc3)c2c1=O)NCCCN1CCCC1=O,-22,6,8,9,1
OCCN(CCO)CC(O)COc1ccc(C23CC4CC(CC(C4)C2)C3)cc1 (configuration not stated),78*,76*,/,7,6
CCOc1ccc(C(=O)COC(=O)c2nn(CC)c(=O)c3ccccc23)cc1,/,/,-6,/,/
C/C(Cl)=C/Cc1c(C)[nH]c2ccc(C)cc2c1=O,-2,-34,-9,71*,9
COc1cccc2c(N/N=C/c3ccccc3)cc(C)nc12,-11,21,17,1,-1
CCCCCCCCC(=O)NNC(=O)c1c(O)c2ccccc2n(CC)c1=O,/,-4,31,-17,106*
COc1ccc2nc(N/C(N)=N/C(=S)Nc3cccc(C)c3)nc(C)c2c1,29,-2,37,49,42
Cc1ccc(OCCCOc2cccc3cccnc23)cc1C,4,-31,-7,-1,37
Cn1nc(Cc2cccc3ccccc23)c(C#N)c1N,-1,5,21,-2,-2
COCCN(C)C(=O)CC1C(=O)NCCN1CC(c1ccccc1)c1ccccc1 (configuration not stated),-7,-11,16,-1,-5
CC1(C)Cc2ccccc2C2CC(O)C(=O)N21 (configuration not stated),25,-15,11,5,5
CC(=O)c1sc(NC(=O)C2COc3ccccc3O2)nc1C (configuration not stated),-9,62*,-12,-8,-1

# Source: PubChem BioAssay
